ChEMBL document CHEMBL4017460, “A Tobramycin Vector Enhances Synergy and Efficacy of Efflux Pump Inhibitors against Multidrug-Resistant Gram-Negative Bacteria” (J Med Chem, 2017)
Values after ≈ are worked out from the molar mass of the structure shown. Active and inactive are the calls of the source. No cut-off for these calls is given here.

Tests used:
Enterobacter cloacae [1] = assay: Inhibition of RND efflux pump in Enterobacter cloacae isolate 117029 assessed as potentiation of minocycline-induced antibacterial activity at 8 ug/ml after 18 to 24 hrs by microbroth dilution assay
In short: (§1)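 Checkerboard in MHB: antibiotic 2-fold diluted along one axis, test agent 2-fold diluted along the other. Overnight culture standardized to 0.5 McFarland in saline, diluted 1:50 in MHB, added to wells, incubated 37 °C for 18 h. MIC is the lowest concentration with no growth. FIC = MIC in combination / MIC alone; FIC index = sum of both FICs.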

Enterobacter cloacae [2] = assay: Antibacterial activity against Enterobacter cloacae isolate 117029 after 18 to 24 hrs by microbroth dilution assay; format: functional; in short: as §1
[3] = system: Pseudomonas aeruginosa PAO1; assay: Inhibition of RND efflux pump in Pseudomonas aeruginosa PAO1 assessed as potentiation of minocycline-induced antibacterial activity at 8 ug/ml after 18 to 24 hrs by checker board assay; in short: as §1
Klebsiella pneumoniae [4] = assay: Antibacterial activity against Klebsiella pneumoniae isolate 116381 after 18 to 24 hrs by microbroth dilution assay; format: functional; in short: as §1
Klebsiella pneumoniae [5] = assay: Inhibition of RND efflux pump in Klebsiella pneumoniae isolate 116381 assessed as potentiation of minocycline-induced antibacterial activity by measuring minocycline MIC at 8 ug/ml after 18 to 24 hrs by microbroth dilution assay (reference value: 128 ug/ml)
In short: (§2)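 Absolute minocycline MIC taken from checkerboard broth dilution with a fixed 8 μg/mL adjuvant. Inoculum was a 0.5 McFarland saline suspension diluted 1:50 in MHB, incubated 37 °C for 18 h. MIC is the lowest concentration with no growth.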

Pseudomonas aeruginosa [6] = assay: (§3) Inhibition of RND efflux pump in XDR Pseudomonas aeruginosa isolate P262-101856 infected in Galleria mellonella assessed as potentiation of minocycline-induced antibacterial activity by measuring larval death rate at 75 mg/kg co-treated with 75 mg/kg minocycline measured after 24 hrs relative to control; format: organism-based; set-up: scale not given: the % may be the effect or the level left
In short: (§4)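 G. mellonella larvae infected with 1.0 × 10^5/mL CFU of XDR P. aeruginosa 101856. A single-dose injection of agent, alone or with minocycline, given 2 h post-infection. Survival scored up to 24 h. 15 larvae per experiment from different batches, two experiments per dosage (n = 30). Significance 0 vs 24 h at P ≤ 0.05.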

Klebsiella pneumoniae [7] = assay: Inhibition of RND efflux pump in Klebsiella pneumoniae isolate 116381 assessed as potentiation of minocycline-induced antibacterial activity at 8 ug/ml after 18 to 24 hrs by microbroth dilution assay; in short: as §1
Pseudomonas aeruginosa [8] = assay: Antibacterial activity against Pseudomonas aeruginosa PAO1 after 18 to 24 hrs by microbroth dilution assay; format: functional; in short: as §1
Pseudomonas aeruginosa [9] = assay: as §3, with “survival” for “death”; format: organism-based; in short: as §4
[10] = system: Pseudomonas aeruginosa PAO1; assay: Inhibition of RND efflux pump in Pseudomonas aeruginosa PAO1 assessed as potentiation of minocycline-induced antibacterial activity by measuring minocycline MIC at 8 ug/ml after 18 to 24 hrs by microbroth dilution assay (reference value: 8 ug/ml); in short: as §2
Enterobacter cloacae [11] = assay: Inhibition of RND efflux pump in Enterobacter cloacae isolate 117029 assessed as potentiation of minocycline-induced antibacterial activity by measuring minocycline MIC at 8 ug/ml after 18 to 24 hrs by microbroth dilution assay (reference value: 128 to 256 ug/ml); in short: as §2
[12] = system: Pseudomonas aeruginosa PAO1; assay: Inhibition of RND efflux pump in Pseudomonas aeruginosa PAO1 assessed as increase in tetracycline uptake up to 5.7 ug/ml measured at 1 min interval for 30 mins by fluorescence assay
Pseudomonas aeruginosa [13] = assay: Antibacterial activity against XDR Pseudomonas aeruginosa isolate P262-101856 infected in Galleria mellonella assessed as protection against bacterial infection by measuring larval death at 75 mg/kg up to 24 hrs relative to control; format: functional; in short: as §4
Pseudomonas aeruginosa [14] = assay: Induction of outer membrane permeabilization in Pseudomonas aeruginosa PAO1 assessed as increase in tetracycline uptake at 29 ug/ml measured at 1 min interval for 30 mins by fluorescence assay; format: functional
In short: (§5)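 Tetracycline uptake assay in P. aeruginosa PAO1: enhancement of tetracycline fluorescence as it enters cells, monitored with compound present at several concentrations.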

Pseudomonas aeruginosa [15] = assay: Induction of cytoplasmic membrane depolarization in Pseudomonas aeruginosa PAO1 at 16 ug/ml by DiSC3(5) dye based fluorescence assay; format: functional
In short: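 Cytoplasmic membrane depolarization in P. aeruginosa PAO1, monitored by DiSC3(5) fluorescence across a range of compound concentrations. Colistin served as positive control.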

Pseudomonas aeruginosa [16] = assay: Antibacterial activity against Pseudomonas aeruginosa PAO1 assessed as ratio of MIC after 25 serial passages at sub-MIC to MIC after 1 passage by microbroth dilution assay; format: functional
Pseudomonas aeruginosa [17] = assay: Induction of membrane destabilization in Pseudomonas aeruginosa PAO1 assessed as increase in tetracycline uptake at 5 ug/ml measured at 1 min interval for 30 mins by fluorescence assay; format: functional
[18] = system: Pseudomonas aeruginosa PAO1; assay: Inhibition of RND efflux pump in Pseudomonas aeruginosa PAO1 assessed as increase in tetracycline uptake up to 8.2 ug/ml measured at 1 min interval for 30 mins by fluorescence assay; in short: as §5
[19] = system: Pseudomonas aeruginosa PAO1; assay: Inhibition of RND efflux pump in Pseudomonas aeruginosa PAO1 assessed as increase in tetracycline uptake at 13.6 ug/ml measured at 1 min interval for 30 mins by fluorescence assay; in short: as §5
[20] = system: Pseudomonas aeruginosa PAO1; assay: Inhibition of RND efflux pump in Pseudomonas aeruginosa PAO1 assessed as potentiation of minocycline-induced antibacterial activity by measuring fold reduction in minocycline MIC at 8 ug/ml after 18 to 24 hrs by microbroth dilution assay relative to minocycline alone; in short: as §2
[21] = Toxicity in Galleria mellonella assessed as death at 100 mg/kg after 24 hrs relative to control; format: organism-based; settings: in vivo, read-out: Activity
[22] = system: Pseudomonas aeruginosa PAO1; assay: Inhibition of RND efflux pump in Pseudomonas aeruginosa PAO1 assessed as potentiation of minocycline-induced antibacterial activity by measuring ratio of minocycline MIC after 25 serial passages to minocycline MIC at sub-MIC after 18 to 24 hrs by microbroth dilution assay

Work on `c1ccc2c(CN3CCNCC3)cccc2c1` yielded a fractional inhibitory concentration index (FICI) (Enterobacter cloacae [1]) of over 0.5, an MIC (Enterobacter cloacae [2]) of over 512 µg/mL and a fractional inhibitory concentration index (FICI) [3] of 1.02. For the same compound, the MIC (Klebsiella pneumoniae [4]) was over 512 µg/mL, the MIC (Klebsiella pneumoniae [5]) was 128 µg/mL and the Activity (Pseudomonas aeruginosa [6]) was 100%. The fractional inhibitory concentration index (FICI) (Klebsiella pneumoniae [7]) was 0.25 to 0.38, the MIC (Pseudomonas aeruginosa [8]) was 512 µg/mL (≈ 2260 µM) and the Survival (Pseudomonas aeruginosa [9]) was 0%. The MIC [10] was 8 µg/mL, the MIC (Enterobacter cloacae [11]) was 128 µg/mL and the inhibition [12] was “inactive”. For the same compound, the Activity (Pseudomonas aeruginosa [13]) was 100%.

`NC[C@H]1O[C@H](O[C@H]2[C@H](OCCCCCCCCCCN3CCN(Cc4cccc5ccccc45)CC3)[C@@H](O[C@H]3O[C@H](CO)[C@@H](O)[C@H](N)[C@H]3O)[C@H](N)C[C@@H]2N)[C@H](N)C[C@@H]1O.O=C(O)C(F)(F)F.O=C(O)C(F)(F)F.O=C(O)C(F)(F)F.O=C(O)C(F)(F)F.O=C(O)C(F)(F)F.O=C(O)C(F)(F)F.O=C(O)C(F)(F)F` showed a fractional inhibitory concentration index (FICI) [3] of 0.125 to 0.14, an MIC (Pseudomonas aeruginosa [8]) of over 512 µg/mL and an MIC [10] of 1 µg/mL.

`Cl.Cl.Cl.Cl.Cl.Cl.Cl.NC[C@H]1O[C@H](O[C@H]2[C@H](OCCN3CCN(Cc4cccc5ccccc45)CC3)[C@@H](O[C@H]3O[C@H](CO)[C@@H](O)[C@H](N)[C@H]3O)[C@H](N)C[C@@H]2N)[C@H](N)C[C@@H]1O` gave a fractional inhibitory concentration index (FICI) [3] of 0.53, an MIC (Pseudomonas aeruginosa [8]) of 128 µg/mL and an MIC [10] of 4 µg/mL.

For COLISTIN, the Activity (Pseudomonas aeruginosa [14]) was “Active”, the fractional inhibitory concentration index (FICI) [3] was 0.5 and the Activity (Pseudomonas aeruginosa [15]) was “Active”. The Ratio (Pseudomonas aeruginosa [16]) was over 1024.

Compound Cetrimonium bromide has a fractional inhibitory concentration index (FICI) [3] of 0.75.

In the case of `N#CC(C#N)=NNc1cccc(Cl)c1`, the Activity (Pseudomonas aeruginosa [17]) is reported as “Active”.

For `Cl.Cl.Cl.Cl.Cl.Cl.Cl.NC[C@H]1O[C@H](O[C@H]2[C@H](OCCCCN3CCN(Cc4cccc5ccccc45)CC3)[C@@H](O[C@H]3O[C@H](CO)[C@@H](O)[C@H](N)[C@H]3O)[C@H](N)C[C@@H]2N)[C@H](N)C[C@@H]1O`, the fractional inhibitory concentration index (FICI) [3] was 0.25 to 0.5, the MIC (Pseudomonas aeruginosa [8]) was 512 µg/mL and the MIC [10] was 4 µg/mL.

`CN(C)c1ccc(O)c2c1C[C@H]1C[C@H]3[C@H](N(C)C)C(O)=C(C(N)=O)C(=O)[C@@]3(O)C(O)=C1C2=O` [MINOCYCLINE] showed a Ratio (Pseudomonas aeruginosa [16]) of 16 and an Activity (Pseudomonas aeruginosa [13]) of 100%.

In the case of `Fc1ccc([C@@H]2CCNC[C@H]2COc2ccc3c(c2)OCO3)cc1` [PAROXETINE], the fractional inhibitory concentration index (FICI) (Enterobacter cloacae [1]) is reported as 0.5, the MIC (Enterobacter cloacae [2]) is reported as 64 µg/mL (≈ 194 µM) and the fractional inhibitory concentration index (FICI) [3] is reported as 1.02. It also gave an MIC (Klebsiella pneumoniae [4]) of 128 µg/mL (≈ 389 µM), an MIC (Klebsiella pneumoniae [5]) of 128 µg/mL and an Activity (Pseudomonas aeruginosa [6]) of 100%. The fractional inhibitory concentration index (FICI) (Klebsiella pneumoniae [7]) was 0.63, the MIC (Pseudomonas aeruginosa [8]) was 512 µg/mL (≈ 1550 µM) and the inhibition [18] was “inactive”. The MIC [10] was 8 µg/mL and the MIC (Enterobacter cloacae [11]) was 64 µg/mL.

In the case of `Cl.Cl.Cl.Cl.Cl.Cl.Cl.NC[C@H]1O[C@H](O[C@H]2[C@H](OCCCCCCCCN3CCN(Cc4cccc5ccccc45)CC3)[C@@H](O[C@H]3O[C@H](CO)[C@@H](O)[C@H](N)[C@H]3O)[C@H](N)C[C@@H]2N)[C@H](N)C[C@@H]1O`, the fractional inhibitory concentration index (FICI) [3] is reported as 0.125 to 0.25, the MIC (Pseudomonas aeruginosa [8]) is reported as over 512 µg/mL and the MIC [10] is reported as 2 µg/mL.

For `NC[C@H]1O[C@H](O[C@H]2[C@H](O)[C@@H](O[C@H]3O[C@H](CO)[C@@H](O)[C@H](N)[C@H]3O)[C@H](N)C[C@@H]2N)[C@H](N)C[C@@H]1O` [TOBRAMYCIN], the fractional inhibitory concentration index (FICI) [3] was 1.06, the MIC (Pseudomonas aeruginosa [8]) was 0.25 µg/mL (≈ 0.535 µM) and the Ratio (Pseudomonas aeruginosa [16]) was 256.

In the case of `Cl.Cl.Cl.Cl.Cl.Cl.Cl.NC[C@H]1O[C@H](O[C@H]2[C@H](OCCCCCCN3CCN(Cc4cccc5ccccc45)CC3)[C@@H](O[C@H]3O[C@H](CO)[C@@H](O)[C@H](N)[C@H]3O)[C@H](N)C[C@@H]2N)[C@H](N)C[C@@H]1O`, the fractional inhibitory concentration index (FICI) [3] is reported as 0.25 to 0.5, the MIC (Pseudomonas aeruginosa [8]) is reported as over 512 µg/mL and the MIC [10] is reported as 4 µg/mL.

For `NC[C@@H]1CN[C@@H](C(=O)N[C@H](CCc2ccccc2)C(=O)Nc2ccc3ccccc3c2)C1`, the fractional inhibitory concentration index (FICI) (Enterobacter cloacae [1]) was 0.13, the inhibition [19] was “Active” and the fold change (FC) [20] was 8. The MIC (Enterobacter cloacae [2]) was 64 µg/mL (≈ 149 µM), the fractional inhibitory concentration index (FICI) [3] was 0.13 and the MIC (Klebsiella pneumoniae [4]) was 256 µg/mL (≈ 595 µM). The MIC (Klebsiella pneumoniae [5]) was 4 µg/mL, the mortality at 24 h [21] was 80% and the Ratio [22] was 4. For the same compound, the fractional inhibitory concentration index (FICI) (Klebsiella pneumoniae [7]) was 0.06, the MIC (Pseudomonas aeruginosa [8]) was 256 µg/mL (≈ 595 µM) and the MIC [10] was 1 µg/mL. For the same compound, the MIC (Enterobacter cloacae [11]) was 8 µg/mL.
